Measurements as given in ChEMBL document CHEMBL4706770, “SD-91 as A Potent and Selective STAT3 Degrader Capable of Achieving Complete and Long-Lasting Tumor Regression” (ACS Med Chem Lett, 2021).
Activity calls are given as the source filed them. No cut-off for these calls is given here.

What was measured:
[1] = target: Protein cereblon/Signal transducer and activator of transcription 1-alpha/beta (Homo sapiens) (UniProt P42224+Q96SW2); test: Protac activity at CRBN/STAT1 in human SUP-M2 cells […] at 0.25 to 100 uM incubated for 4 hrs by Western blot analysis; assay type: cell-based; conditions: SUPM2, dose lower 0.25 µM
[2] = Drug metabolism in complete cell culture medium assessed as (2-(((5S,8S,10aR)-8-(((S)-5-amino-1-(benzhydrylamino)-1,5-dioxopentan-2-yl)carbamoyl)-3-(8-(2-(2,6-dioxopiperidin-3-yl)-1-oxoisoindolin-4-yl)oct-7-ynoyl)-6-oxodecahydropyrrolo[1,2-a][1,5]diazocin-5-yl)carbamoyl)-1H-indole-5-carbonyl)phosphonic acid after 24 hrs by LC/MS/MS analysis
Summary of the method: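 Parent compound incubated in the cell culture medium used for the cellular assays, with or without cells, at 37 °C. Percentages of the hydrolysis product and the glutarimide ring-opened product measured at time points up to 96 h.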

[3] = Drug uptake in SCID mouse xenografted with human MOLM16 cells assessed as (2-(((5S,8S,10aR)-8-(((S)-5-amino-1-(benzhydrylamino)-1,5-dioxopentan-2-yl)carbamoyl)-3-(8-(2-(2,6-dioxopiperidin-3-yl)-1-oxoisoindolin-4-yl)oct-7-yno yl)-6-oxodecahydropyrrolo[1,2-a][1,5]diazocin-5-yl)carbamoyl)-1H-indole-5-carbonyl)phosphonic acid level in tumor tissue at 50 mg/kg, iv measured after 24 hrs by LC-MS/MS; assay type: ADME, organism-based; conditions: in vivo
Summary of the method: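 SCID mice bearing MOLM-16 xenografts given a single iv dose of 50 mg/kg. Concentrations of parent and hydrolysis product measured in plasma (ng/mL) and tumor tissue (ng/g) at 1, 6 and 24 h.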

Mus musculus [4] = test: In vivo induction of STAT3 degradation in SCID mouse xenografted with human MOLM16 cells assessed as reduction in phosphorylated STAT3 level in tumor tissue at 50 mg/kg, iv measured after 24 hrs by immunoblotting analysis; assay type: functional, organism-based
Summary of the method: (§1)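 SCID mice bearing MOLM-16 or SU-DHL-1 xenografts given a single iv dose of 50 mg/kg or dosing vehicle. Tumor lysates immunoblotted for p-STAT3 Y705 and total STAT3 at time points up to 48 h (MOLM-16) and 24 h (SU-DHL-1).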

[5] = target: T1, Signal transducer and activator of transcription 1-alpha/beta (Homo sapiens, UniProt P42224); test: Binding affinity to human recombinant STAT1 assessed as dissociation constant incubated for 15 mins by biolayer interferometry
T1 sequence (P42224 whole entry): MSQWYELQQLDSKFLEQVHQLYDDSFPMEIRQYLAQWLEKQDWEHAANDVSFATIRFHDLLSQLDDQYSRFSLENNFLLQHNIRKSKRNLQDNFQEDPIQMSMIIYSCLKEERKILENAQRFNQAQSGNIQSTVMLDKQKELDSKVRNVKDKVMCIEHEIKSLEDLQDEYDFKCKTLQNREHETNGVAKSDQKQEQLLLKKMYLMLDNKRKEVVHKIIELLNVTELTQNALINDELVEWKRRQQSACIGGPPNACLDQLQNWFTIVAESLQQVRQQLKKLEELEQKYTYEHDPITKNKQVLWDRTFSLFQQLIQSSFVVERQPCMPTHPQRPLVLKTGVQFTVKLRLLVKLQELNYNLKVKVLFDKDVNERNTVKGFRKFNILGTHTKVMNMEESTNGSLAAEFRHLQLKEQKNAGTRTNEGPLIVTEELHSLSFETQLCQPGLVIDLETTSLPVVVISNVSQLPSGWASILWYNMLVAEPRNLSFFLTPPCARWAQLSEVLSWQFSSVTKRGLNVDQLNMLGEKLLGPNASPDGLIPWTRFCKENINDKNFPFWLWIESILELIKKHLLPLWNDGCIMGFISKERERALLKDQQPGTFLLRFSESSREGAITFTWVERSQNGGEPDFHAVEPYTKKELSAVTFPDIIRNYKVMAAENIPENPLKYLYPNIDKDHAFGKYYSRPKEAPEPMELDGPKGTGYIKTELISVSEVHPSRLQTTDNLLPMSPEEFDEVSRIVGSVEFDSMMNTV
Summary of the method: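 Biolayer interferometry with recombinant human STAT1, STAT2, STAT3, STAT4, STAT5A, STAT5B or STAT6 proteins containing their SH2 domain. Compound run in 2× serial dilutions from 200 nM. Kd taken from steady-state fitting of equilibrium responses against concentration using a 1:1 binding model.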

Mus musculus [6] = test: In vivo induction of STAT3 degradation in SCID mouse xenografted with human SU-DHL-1 cells assessed as reduction in phosphorylated STAT3 level in tumor tissue at 50 mg/kg, iv measured after 24 hrs by immunoblotting analysis; assay type: functional, organism-based; summary of the method: as §1
Mus musculus [7] = test: In vivo induction of STAT6 degradation in SCID mouse xenografted with human MOLM16 cells assessed as reduction in STAT6 in tumor tissue at 50 mg/kg, iv measured after 24 hrs by immunoblotting analysis; assay type: functional, organism-based
Summary of the method: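 SCID mice bearing MOLM-16 tumors given a single iv dose of 50 mg/kg or dosing vehicle. Tumor lysates immunoblotted for STAT3, STAT1 and STAT6 at time points from 1 h to at least 24 h.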

[8] = Toxicity in SCID mouse xenografted with human MOLM16 cells assessed as body weight loss at 25 to 50 mg/kg, iv for 65 days; assay type: organism-based; conditions: in vivo, 1560 h, dose 25-50 mg/kg, time 65 day
Summary of the method: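 SCID mice bearing MOLM-16 xenografts dosed intravenously at 25 or 50 mg/kg on a weekly schedule; vehicle 10% PEG400/90% PBS; body weight and tumor volume measured every 2 days; signs of toxicity monitored during and after treatment.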

[9] = target: Signal transducer and activator of transcription 3 (Homo sapiens, UniProt P40763); test: Induction of STAT3 degradation in human SU-DHL-1 cells incubated for 4 hrs by western blot analysis; assay type: cell-based
Sequence of Signal transducer and activator of transcription 3 (P40763 whole entry): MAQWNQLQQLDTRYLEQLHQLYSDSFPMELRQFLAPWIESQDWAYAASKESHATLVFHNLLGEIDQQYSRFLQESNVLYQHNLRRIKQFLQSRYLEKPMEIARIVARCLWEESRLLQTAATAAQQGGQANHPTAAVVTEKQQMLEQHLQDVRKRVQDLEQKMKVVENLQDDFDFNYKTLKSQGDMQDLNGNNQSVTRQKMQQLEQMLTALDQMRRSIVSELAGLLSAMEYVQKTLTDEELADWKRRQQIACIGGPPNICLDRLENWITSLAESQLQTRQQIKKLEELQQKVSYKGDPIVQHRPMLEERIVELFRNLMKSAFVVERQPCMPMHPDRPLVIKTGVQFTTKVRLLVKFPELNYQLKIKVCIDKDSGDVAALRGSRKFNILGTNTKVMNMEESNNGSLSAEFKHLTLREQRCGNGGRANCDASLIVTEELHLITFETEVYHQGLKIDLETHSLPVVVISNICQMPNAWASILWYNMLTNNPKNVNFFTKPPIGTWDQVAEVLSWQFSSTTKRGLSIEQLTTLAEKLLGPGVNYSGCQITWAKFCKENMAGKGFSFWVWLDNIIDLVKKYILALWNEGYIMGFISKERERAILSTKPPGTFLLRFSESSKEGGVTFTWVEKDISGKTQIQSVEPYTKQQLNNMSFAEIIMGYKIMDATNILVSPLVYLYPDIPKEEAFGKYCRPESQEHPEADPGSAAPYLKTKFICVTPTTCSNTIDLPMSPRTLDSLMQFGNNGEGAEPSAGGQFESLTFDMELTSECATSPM
Summary of the method: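 Cells treated 4 h with compounds across 25 nM to 100 μM; STAT proteins detected by Western blot with GAPDH as loading control; STAT3 DC50 estimated by densitometry of STAT3 relative to GAPDH. Applies to MOLM-16 for all STATs, and to SU-DHL-1 and SUP-M2 for STAT3.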

For `NC(=O)CC[C@H](NC(=O)[C@@H]1CC[C@@H]2CCN(C(=O)CCCCCC#Cc3cccc4c3CN(C3CCC(=O)NC3=O)C4=O)C[C@H](NC(=O)c3cc4cc(C(F)(F)P(=O)(O)O)ccc4[nH]3)C(=O)N21)C(=O)NC(c1ccccc1)c1ccccc1` (some centres undefined), the Activity [1] was “inactive”, the Drug metabolism [2] was 90% and the Drug uptake [3] was 396 ng/g.

With `NC(=O)CC[C@H](NC(=O)[C@@H]1CC[C@@H]2CCN(C(=O)CCCCCC#Cc3cccc4c3CN(C3CCC(=O)NC3=O)C4=O)C[C@H](NC(=O)c3cc4cc(C(=O)P(=O)(O)O)ccc4[nH]3)C(=O)N21)C(=O)NC(c1ccccc1)c1ccccc1` (some centres undefined) the Activity (Mus musculus [4]) was “Active”, the Kd [5] was over 10 nM and the Activity (Mus musculus [6]) was “Active”. The Activity (Mus musculus [7]) was “inactive”, the Activity [8] was “Non-Toxic” and the DC50 [9] was 17 nM.
